ChEMBL document CHEMBL4177645, “Exploration of multi-target potential of chromen-4-one based compounds in Alzheimer's disease: Design, synthesis and biological evaluations” (Bioorg Med Chem, 2017)
The source made the active and inactive calls. No cut-off for these calls is given here.

What was measured:
[1] = Anti-glycosylation activity using BSA assessed as inhibition of AGE formation measured after 30 hrs by fluorescence spectrophotometric method; assay type: functional
In short: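 Glucose-mediated glycation of protein with fluorescent AGE read-out at 370 nm excitation / 440 nm emission. Test compounds dissolved in DMSO at different concentrations. Aminoguanidine positive control. Run in triplicate.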

Acetylcholinesterase = biological target: T1, Acetylcholinesterase (Rattus norvegicus, UniProt P37136); assay: Inhibition of rat brain AChE using acetylthiocholine iodide as substrate by spectroscopic method
T1 sequence (P37136 whole entry): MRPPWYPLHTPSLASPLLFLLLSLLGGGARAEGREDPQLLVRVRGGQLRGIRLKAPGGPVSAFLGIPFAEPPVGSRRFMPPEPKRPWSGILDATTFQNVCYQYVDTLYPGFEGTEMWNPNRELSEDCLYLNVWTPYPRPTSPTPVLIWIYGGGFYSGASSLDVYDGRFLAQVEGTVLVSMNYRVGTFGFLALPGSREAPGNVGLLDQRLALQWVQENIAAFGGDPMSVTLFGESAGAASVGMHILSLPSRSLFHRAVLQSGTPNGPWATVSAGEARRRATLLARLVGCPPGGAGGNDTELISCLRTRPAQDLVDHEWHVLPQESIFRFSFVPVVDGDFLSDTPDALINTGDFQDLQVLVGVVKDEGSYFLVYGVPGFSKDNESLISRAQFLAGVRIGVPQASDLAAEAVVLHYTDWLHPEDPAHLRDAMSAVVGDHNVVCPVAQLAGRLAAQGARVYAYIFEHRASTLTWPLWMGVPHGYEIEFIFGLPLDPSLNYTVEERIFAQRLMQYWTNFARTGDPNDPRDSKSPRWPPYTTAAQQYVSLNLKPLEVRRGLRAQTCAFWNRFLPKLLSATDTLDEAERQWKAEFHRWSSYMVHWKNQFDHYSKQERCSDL

Mus musculus [2] = assay: Reversal of scopolamine-induced memory impairment in Swiss albino mouse assessed as attenuation of scopolamine-induced amnesia at 2 mg/kg, ip administered 30 mins prior to scopolamine challenge measured on day 4 by Morris water maze test; assay type: functional, organism-based
In short: (§1)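 Swiss albino mice of either sex (20–25 g), five per group. Scopolamine 0.5 mg/kg; agent (2, 5, 10 mg/kg, i.p.) given 30 min before scopolamine ahead of each of the first four trials. Morris water maze: escape latency on days 1–4, time in target quadrant on day 5. Vehicle 10% DMSO. Mean ± SD, two-way ANOVA with Tukey test.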

Mus musculus [3] = assay: Antialzheimer activity in Swiss albino mouse brain assessed as reversal of scopolamine-induced […] level at 10 mg/kg, ip (reference value: 26.51 +/- 0.79 nM/mg); assay type: functional
In short: (§2)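 Swiss albino mice of either sex (20–25 g), five per group, given scopolamine 0.5 mg/kg with test agent i.p. 30 min before scopolamine. After the water maze protocol, cortex and hippocampus were homogenized in ice-cold phosphate buffer pH 7.4 and spun 14,500 rpm, 15 min, 4 °C. Supernatant used for TBARS (Ohkawa) or reduced GSH (Beutler). Mean ± SD.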

Mus musculus [4] = assay: Antialzheimer activity in Swiss albino mouse brain assessed as reversal of scopolamine-induced reduction in GSH levels at 10 mg/kg, ip (reference value: 21.3 +/- 0.81); assay type: functional; in short: as §2
[5] = biological target: T2, Acetylcholinesterase (Rattus norvegicus) (UniProt P37136); assay: Potency index, ratio of donepezil IC50 to compound IC50 for inhibition of rat brain AChE
T2 sequence (whole entry): T1 sequence (P37136 whole entry)

Mus musculus [6] = assay: Antialzheimer activity in Swiss albino mouse brain assessed as reversal of scopolamine-induced […] assessed per mg protein at 5 mg/kg, ip (reference value: 1.25 +/- 0.04 nM/min/mg) by spectrophotometric analysis; assay type: functional
Mus musculus [7] = assay: Antialzheimer activity in Swiss albino mouse brain assessed as reversal of scopolamine-induced […] level at 5 mg/kg, ip (reference value: 26.51 +/- 0.79 nM/mg); assay type: functional; in short: as §2
Mus musculus [8] = assay: Antialzheimer activity in Swiss albino mouse brain assessed as reversal of scopolamine-induced reduction in GSH levels at 5 mg/kg, ip (reference value: 21.3 +/- 0.81); assay type: functional; in short: as §2
[9] = biological target: T2, Acetylcholinesterase (Rattus norvegicus); assay: Mixed type inhibition of rat brain AChE at 0.01 to 0.1 uM using increasing concentration acetylthiocholine iodide as substrate by Lineweaver-Burk plot analysis
Mus musculus [10] = assay: Reversal of scopolamine-induced memory impairment in Swiss albino mouse assessed as attenuation of scopolamine-induced decreased time spent in target quadrant at 2 to 10 mg/kg, ip administered 30 mins prior to scopolamine challenge measured on day 5 by Morris water maze test
Mus musculus [11] = assay: Antialzheimer activity in Swiss albino mouse brain assessed as reversal of scopolamine-induced […] assessed per mg protein at 10 mg/kg, ip (reference value: 1.25 +/- 0.04 nM/min/mg) by spectrophotometric analysis; assay type: functional
Mus musculus [12] = assay: Reversal of scopolamine-induced memory impairment in Swiss albino mouse assessed as attenuation of scopolamine-induced […] time at 2 to 10 mg/kg, ip administered 30 mins prior to scopolamine challenge measured on day 4 by Morris water maze test; assay type: functional, organism-based; in short: as §1

Molecule COc1ccc(-c2cc(=O)c3ccc(OCCCN4CCC(C)CC4)cc3o2)cc1 has an IC50 [1] of 42.6 µM and an IC50 (Acetylcholinesterase) of 0.0077 µM.
With COc1cc(-c2cc(=O)c3ccc(OCCCN4CCC(C)CC4)cc3o2)cc(OC)c1OC the IC50 [1] was 41.8 µM and the IC50 (Acetylcholinesterase) was 0.00612 µM.
In the case of COc1cc2c(cc1OC)C(=O)C(CC1CCN(Cc3ccccc3)CC1)C2 (centres undefined), the Activity (Mus musculus [2]) is reported as “Active”.
COc1ccc(-c2cc(=O)c3ccc(O)cc3o2)cc1 showed an IC50 [1] of 42 µM and an IC50 (Acetylcholinesterase) of 0.035 µM.
With COc1cc(-c2cc(=O)c3ccc(OCCN4CCC(C)CC4)cc3o2)cc(OC)c1OC the Activity (Mus musculus [3]) was 17.6 nM/mg, the Activity (Mus musculus [4]) was 36.8 nM/mg and the IC50 [1] was 37.1 µM. It also gave a Ratio IC50 [5] of 2, an Activity (Mus musculus [6]) of 0.97 nmol/min/mg and an IC50 (Acetylcholinesterase) of 0.00587 µM. For the same molecule, the Activity (Mus musculus [7]) was 20.14 nM/mg, the Activity (Mus musculus [8]) was 31.7 nM/mg and the inhibition [9] was “Active”. For the same molecule, the Activity (Mus musculus [10]) was “Active”, the Activity (Mus musculus [11]) was 0.85 nmol/min/mg and the Activity (Mus musculus [12]) was “Active”.
In the case of COc1ccc(-c2cc(=O)c3ccc(OCCCCCCN4CCC(C)CC4)cc3o2)cc1, the IC50 [1] is reported as 57.2 µM and the IC50 (Acetylcholinesterase) is reported as 0.0481 µM.
With COc1cc(-c2cc(=O)c3ccc(O)cc3o2)cc(OC)c1OC the IC50 [1] was 51.4 µM and the IC50 (Acetylcholinesterase) was 0.0442 µM.
COc1ccc(-c2cc(=O)c3ccc(OCCCN4CCC(C)CC4)cc3o2)cc1OC gave an IC50 [1] of 47.7 µM and an IC50 (Acetylcholinesterase) of 0.00648 µM.
Work on N=C(N)NN [PIMAGEDINE] yielded an IC50 [1] of 40.1 µM.
With COc1ccc(-c2cc(=O)c3ccc(OCCN4CCC(C)CC4)cc3o2)cc1OC the IC50 [1] was 42.1 µM and the IC50 (Acetylcholinesterase) was 0.00677 µM.
For COc1ccc(-c2cc(=O)c3ccc(O)cc3o2)cc1OC, the IC50 [1] was 47.4 µM and the IC50 (Acetylcholinesterase) was 0.0373 µM.
In the case of COc1ccc(-c2cc(=O)c3ccc(OCCCCN4CCC(C)CC4)cc3o2)cc1, the IC50 [1] is reported as 48.2 µM and the IC50 (Acetylcholinesterase) is reported as 0.0135 µM.
Molecule COc1ccc(-c2cc(=O)c3ccc(OCCCCCN4CCC(C)CC4)cc3o2)cc1 has an IC50 [1] of 55.1 µM and an IC50 (Acetylcholinesterase) of 0.0156 µM.
